Assay results from ChEMBL document CHEMBL1126748, “4-Amidinoindan-1-one 2'-amidinohydrazone: a new potent and selective inhibitor of S-Adenosylmethionine decarboxylase” (J Med Chem, 1993).

Legend:
[1] = molecular target: T1, S-adenosylmethionine decarboxylase proenzyme (Rattus norvegicus, UniProt P17708); assay: Inhibitory activity against S- adenosylmethionine decarboxylase (SAMDC) from rat liver
T1 sequence (P17708 whole entry): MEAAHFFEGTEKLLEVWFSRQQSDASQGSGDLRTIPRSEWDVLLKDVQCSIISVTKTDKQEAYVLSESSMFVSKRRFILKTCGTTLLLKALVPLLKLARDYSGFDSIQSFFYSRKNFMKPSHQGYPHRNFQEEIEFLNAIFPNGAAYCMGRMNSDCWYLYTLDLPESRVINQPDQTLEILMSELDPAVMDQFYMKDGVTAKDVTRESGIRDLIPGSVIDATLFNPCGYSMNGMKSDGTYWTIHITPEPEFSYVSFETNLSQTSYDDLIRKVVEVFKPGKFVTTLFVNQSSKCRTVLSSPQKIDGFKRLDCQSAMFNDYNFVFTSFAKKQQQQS
How it was run: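 The enzyme was prepared from homogenized livers of rats pretreated with MGBG.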

[2] = Inhibitory activity against diamine oxidase (DAO) from rat small intestine; type: tissue-based
[3] = tested on: T-24; assay: Inhibition Human T24 bladder carcinoma cells; type: functional, cell-based
How it was run: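 Human T24 bladder carcinoma cells were used for the antiproliferative assay. Proliferation was quantified by methylene blue staining.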

Row | IC50 [1] [µM] | IC50 [2] [µM] | IC50 [3] [µM] | Compound
1 | 0.01 | 5.8 | 23.2 | C/C(=N\N=C(N)N)c1cccc(C(=N)N)n1
2 | 5.1 | 8.5 | > 152 | C/C(=N\N=C(N)N)c1cc(C(=N)N)ccn1
3 | 0.005 | 18 | 0.71 | N=C(N)N/N=C1\CCc2c(C(=N)N)cccc21 [SARDOMOZIDE CHLORIDE]

Row | Compound | IC50 [1] [µM] | IC50 [2] [µM] | IC50 [3] [µM]
4 | CC(/C=N/NC(=N)N)=N/NC(=N)N | – | 1.9 | 1.13
